Experimental data from PMC3831274 (Bioorganic & medicinal chemistry, 2013).

Key:
CYP450 2C9 = CYP450 2C9 (Homo sapiens, UniProt P11712); test: CYP450 inhibition 2C9; assay type: in vitro ADME
Bcl2-1863 [1] = test: Annexin V apoptosis assay; assay type: cell-based, mouse; conditions: Bcl2-1863, 16 hours, 0.15 µM-40 µM
CYP450 2D6 = CYP450 2D6 (Homo sapiens, UniProt P10635); test: CYP450 inhibition 2D6; assay type: in vitro ADME
SUDHL-10 = test: cytochrome c release determination; assay type: cell-based, human; conditions: SUDHL-10, 2 hours, 20µM EU-5346 or 100µM Puma
Bcl-xL = Bcl-xL (Homo sapiens, UniProt Q07817); test: fluorescence polarization; assay type: binding
SUDHL-8 = test: cytochrome c release determination; assay type: cell-based, human; conditions: SUDHL-8, 2 hours, 20µM EU-5346 or 100µM Puma
Mcl1-1780 [2] = test: cytochrome c release determination; assay type: cell-based, mouse; conditions: Mcl1-1780 compared with Bcl2-1863, 2 hours
[3] = test system: several cell lines derived from various human malignancies; test: antiproliferative activity across several cell lines; assay type: cell-based
Method in brief: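 Cells at 2.5 × 10⁵ cells/mL in 384-well plates; suspension lines in RPMI-1640/10% FBS (mouse lines plus β-mercaptoethanol), adherent lines in DMEM/10% FBS. Seven 2-fold dilutions from 5 µM or 20 µM top; DMSO top 0.2%. 37°C, 48 h; PrestoBlue read-out. Media background subtracted; viability normalized to cells-only wells (100%). Two independent triplicate runs (n=6) or three replicate experiments, by cell set.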

CYP450 1A2 = molecular target: T1, CYP450 1A2 (Homo sapiens, UniProt P05177); test: CYP450 inhibition 1A2
T1 sequence (P05177 1-516): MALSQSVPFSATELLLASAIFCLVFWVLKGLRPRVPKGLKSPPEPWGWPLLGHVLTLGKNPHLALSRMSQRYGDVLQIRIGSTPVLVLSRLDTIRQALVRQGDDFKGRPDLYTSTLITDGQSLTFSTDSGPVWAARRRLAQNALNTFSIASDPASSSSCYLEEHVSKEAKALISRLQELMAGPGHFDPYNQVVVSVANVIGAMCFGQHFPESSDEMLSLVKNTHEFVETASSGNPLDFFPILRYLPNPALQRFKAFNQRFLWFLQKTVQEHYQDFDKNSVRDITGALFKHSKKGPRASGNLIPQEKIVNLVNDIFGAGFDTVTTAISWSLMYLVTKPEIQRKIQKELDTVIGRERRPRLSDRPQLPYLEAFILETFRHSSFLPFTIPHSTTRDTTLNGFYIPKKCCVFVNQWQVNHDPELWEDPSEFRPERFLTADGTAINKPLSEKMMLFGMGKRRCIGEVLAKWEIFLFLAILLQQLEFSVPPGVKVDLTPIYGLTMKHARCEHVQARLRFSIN

Mcl1-1780 [4] = test: Annexin V apoptosis assay; assay type: cell-based, mouse; conditions: Mcl1-1780, 16 hours, 0.15 µM-40 µM
Mcl1-1780 [5] = test: nuclear apoptosis determination; assay type: cell-based, mouse; conditions: Mcl1-1780, 24 hours
SUDHL-6 = test: cytochrome c release determination; assay type: cell-based, human; conditions: SUDHL-6, 2 hours, 20µM EU-5346 or 100µM Puma
CYP450 3A4 = CYP450 3A4 (Homo sapiens, UniProt P08684); test: CYP450 inhibition 3A4; assay type: in vitro ADME
Human Mcl-1 = Human Mcl-1 (Homo sapiens, UniProt Q07820); test: fluorescence polarization; assay type: binding; conditions: for Mcl-1 potency relative to initial hit 1 (in words): SAR of phenyl region
Bcl2-1863 [6] = test: nuclear apoptosis determination; assay type: cell-based, mouse; conditions: Bcl2-1863, 24 hours

Human Mcl-1, sequence (Q07820 1-327 limits assumed): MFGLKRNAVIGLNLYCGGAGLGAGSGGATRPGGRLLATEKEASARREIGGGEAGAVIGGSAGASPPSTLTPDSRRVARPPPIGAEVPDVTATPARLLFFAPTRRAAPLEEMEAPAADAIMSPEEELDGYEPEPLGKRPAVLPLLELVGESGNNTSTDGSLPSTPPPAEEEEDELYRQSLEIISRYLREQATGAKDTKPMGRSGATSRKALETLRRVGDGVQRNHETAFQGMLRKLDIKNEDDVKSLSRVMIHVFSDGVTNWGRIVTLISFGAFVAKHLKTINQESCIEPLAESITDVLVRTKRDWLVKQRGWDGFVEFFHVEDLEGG
Bcl-xL, sequence (Q07817 1-209 limits assumed): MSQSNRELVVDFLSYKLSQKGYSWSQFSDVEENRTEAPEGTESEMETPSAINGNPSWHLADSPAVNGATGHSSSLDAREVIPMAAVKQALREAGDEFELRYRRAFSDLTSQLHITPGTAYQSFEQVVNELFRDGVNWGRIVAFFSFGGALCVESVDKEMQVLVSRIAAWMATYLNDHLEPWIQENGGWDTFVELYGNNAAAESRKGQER
CYP450 2D6, sequence (P10635 whole entry): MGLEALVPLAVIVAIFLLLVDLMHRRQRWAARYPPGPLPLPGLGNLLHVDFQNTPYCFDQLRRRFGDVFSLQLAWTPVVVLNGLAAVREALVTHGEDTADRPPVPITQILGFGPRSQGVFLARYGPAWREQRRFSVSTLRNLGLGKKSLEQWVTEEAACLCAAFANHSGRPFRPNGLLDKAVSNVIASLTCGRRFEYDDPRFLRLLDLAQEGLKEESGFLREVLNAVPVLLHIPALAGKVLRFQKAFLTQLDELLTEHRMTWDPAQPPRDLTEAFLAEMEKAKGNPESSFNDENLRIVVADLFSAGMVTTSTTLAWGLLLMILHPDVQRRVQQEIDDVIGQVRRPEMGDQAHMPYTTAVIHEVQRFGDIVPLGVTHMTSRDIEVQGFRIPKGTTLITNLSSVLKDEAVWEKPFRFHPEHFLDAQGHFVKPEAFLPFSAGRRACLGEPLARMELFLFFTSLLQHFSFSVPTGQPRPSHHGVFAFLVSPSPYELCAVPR
CYP450 2C9, sequence (P11712 whole entry): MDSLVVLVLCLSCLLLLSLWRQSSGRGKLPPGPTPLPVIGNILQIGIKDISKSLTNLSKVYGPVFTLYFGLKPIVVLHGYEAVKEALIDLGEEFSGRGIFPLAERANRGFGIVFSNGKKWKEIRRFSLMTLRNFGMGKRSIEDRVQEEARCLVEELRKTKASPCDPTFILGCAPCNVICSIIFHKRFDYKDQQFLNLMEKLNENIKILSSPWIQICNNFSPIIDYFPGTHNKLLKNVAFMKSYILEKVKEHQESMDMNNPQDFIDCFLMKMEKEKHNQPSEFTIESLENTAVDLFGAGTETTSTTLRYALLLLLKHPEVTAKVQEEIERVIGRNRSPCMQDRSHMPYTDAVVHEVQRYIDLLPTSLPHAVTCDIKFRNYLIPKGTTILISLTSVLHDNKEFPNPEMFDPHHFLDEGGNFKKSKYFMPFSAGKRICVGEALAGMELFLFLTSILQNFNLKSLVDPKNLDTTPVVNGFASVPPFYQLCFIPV
CYP450 3A4, sequence (P08684 whole entry): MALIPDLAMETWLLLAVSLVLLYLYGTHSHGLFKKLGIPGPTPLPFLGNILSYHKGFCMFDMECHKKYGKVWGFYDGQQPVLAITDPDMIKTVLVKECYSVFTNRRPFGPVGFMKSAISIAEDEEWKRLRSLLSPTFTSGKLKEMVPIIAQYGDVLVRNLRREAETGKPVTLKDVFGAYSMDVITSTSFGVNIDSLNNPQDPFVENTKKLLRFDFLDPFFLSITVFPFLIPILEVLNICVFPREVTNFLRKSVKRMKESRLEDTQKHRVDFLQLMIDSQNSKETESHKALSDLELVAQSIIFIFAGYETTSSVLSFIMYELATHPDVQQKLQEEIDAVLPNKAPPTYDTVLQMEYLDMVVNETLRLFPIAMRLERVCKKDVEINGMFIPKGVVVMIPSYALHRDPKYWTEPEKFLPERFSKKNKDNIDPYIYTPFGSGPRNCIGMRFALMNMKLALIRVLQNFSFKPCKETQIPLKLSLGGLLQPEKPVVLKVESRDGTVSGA

In the case of `CCN1CCN(C(c2ccc(C(F)(F)F)cc2)c2cc(Cl)c3cccnc3c2O)CC1` (stereo not shown) [Compound 9], the IC50 (CYP450 2C9) is reported as > 10 µM, the “percent of Annexin V positive cells” value (Bcl2-1863 [1]) is reported as “displayed dose-dependency” and the IC50 (CYP450 2D6) is reported as > 10 µM. For the same molecule, the cytochrome c release (SUDHL-10) was “significantly reduced”, the IC50 (Bcl-xL; read-out: Bcl-xL IC50, FP assay, GST-Bcl-xL, FITC-Bim) was 40 µM and the cytochrome c release (SUDHL-8) was “significantly reduced”. For the same molecule, the cytochrome c release (Mcl1-1780 [2]) was “significantly greater”, the EC50 ([3]; Homo sapiens, read-out: EC50 values, range over cell lines) was 0.3 to 15 µM and the “efficacy in cellular proliferation assays (in words)” value ([3]; Mcl1-1780, Bcl2-1863, SUDHL-6, NCIH929) was “low micromolar efficacy”. The IC50 (CYP450 1A2) was > 10 µM, the “percent of Annexin V positive cells” value (Mcl1-1780 [4]) was “greater in Mcl1-1780 than in Bcl2-1863” and the “induction of nuclear apoptosis / reduced viability (DAPI)” value (Mcl1-1780 [5]) was “reduces viability with a marked preference”. For the same molecule, the cytochrome c release (SUDHL-6) was “greatest extent of cytochrome c release” and the IC50 (CYP450 3A4) was > 10 µM.

With `Cc1ccnc(NC(c2ccc(F)cc2)c2cc(Cl)c3cccnc3c2O)c1` (stereo not shown) [Compound 8] the “Mcl-1 potency relative to initial hit 1 (in words)” value (Human Mcl-1) was “five-fold more potent”.

In the case of `CC1(C)CCC(c2ccc(Cl)cc2)=C(CN2CCN(c3ccc(C(=O)NS(=O)(=O)c4ccc(N[C@H](CCN5CCOCC5)CSc5ccccc5)c(S(=O)(=O)C(F)(F)F)c4)cc3)CC2)C1` [Navitoclax, reference compound], the “induction of nuclear apoptosis / reduced viability (DAPI)” value (Bcl2-1863 [6]) is reported as “distinct preference in inducing apoptosis” and the “induction of nuclear apoptosis / reduced viability (DAPI)” value (Mcl1-1780 [5]) is reported as “only minimal effectiveness”.

With `COc1ccc(C(Nc2ccccn2)c2cc(Cl)c3cccnc3c2O)cc1` (stereo not shown) [Compound 6] the “Mcl-1 potency relative to initial hit 1 (in words)” value (Human Mcl-1) was “enhanced potency”.

In the case of `O=C(O)COc1ccccc1C(Nc1ccccn1)c1cc(Cl)c2cccnc2c1O` (stereo not shown) [Compound 1], the “selectivity over Bcl-xL” value (Human Mcl-1; Mcl-1 versus Bcl-xL, FP assays) is reported as “greater than 40 fold”, the “inhibition of Bcl-xL” value (Bcl-xL; at 100 µM) is reported as “no appreciable inhibition” and the “antiproliferative activity (in words)” value ([3]; cell lines not specified) is reported as “only modest antiproliferative activity”.

In the case of `Oc1c(C(Nc2ccccn2)c2ccco2)cc(Cl)c2cccnc12` (stereo not shown) [Compound 7], the “Mcl-1 potency relative to initial hit 1 (in words)” value (Human Mcl-1) is reported as “enhanced potency”.
